The source of these data is ChEMBL document CHEMBL2046418, “Pyrrolidinobenzoic acid inhibitors of influenza virus neuraminidase: the hydrophobic side chain influences type A subtype selectivity” (Bioorg Med Chem, 2012).

Test [1] deals with T1, Neuraminidase (Influenza A virus, UniProt B4URF0). As to the kind of experiment: Inhibition of Influenza A virus (A/Uruguay/716/2007(H3N2)) neuraminidase using fluorogenic substrate 2'-(4-methylumbelliferyl)-alpha-D-N-acetylneuraminic acid preincubated with inhibitor for 30 mins measured after 15 mins by fluorescence analysis. An outline of the steps: (§1)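 Purified intact virions served as the NA source. They were preincubated 30 min at room temperature with two-fold inhibitor dilutions in 50 mM sodium acetate pH 6.0, 100 µM CaCl2, 320 µM MgCl2 and 60 mM NaCl. 100 µM MUNANA was added, then incubated 15 min at 37 °C and stopped with 5 volumes 0.2 M glycine-NaOH pH 11. IC50 came from a log(inhibitor)-normalized response fit, cross-checked from the linear region of fractional activity versus concentration.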

Test [2] concerns the target T1, Neuraminidase. As to the kind of experiment: Inhibition of Influenza A virus (A/Solomon Islands/3/2006(H1N1)) neuraminidase using fluorogenic substrate 2'-(4-methylumbelliferyl)-alpha-D-N-acetylneuraminic acid preincubated with inhibitor for 30 mins measured after 15 mins by fluorescence analysis. A digest of the protocol: as §1
The nature of test [3]: Inhibition of Influenza B virus (B/Malayasia/5206/04) neuraminidase using fluorogenic substrate 2'-(4-methylumbelliferyl)-alpha-D-N-acetylneuraminic acid preincubated with inhibitor for 30 mins measured after 15 mins by fluorescence analysis. An outline of the steps:
as §1

Test [4] deals with T1, Neuraminidase. The experiment in a line: Inhibition of Influenza A virus (A/Brisbane/59/2007(H1N1)) neuraminidase using fluorogenic substrate 2'-(4-methylumbelliferyl)-alpha-D-N-acetylneuraminic acid preincubated with inhibitor for 30 mins measured after 15 mins by fluorescence analysis. An outline of the steps: as §1
The target of test [5] is T1, Neuraminidase. As to the kind of experiment: Inhibition of Influenza A virus (A/Oklahoma/3052/2009(H1N1)) neuraminidase using fluorogenic substrate 2'-(4-methylumbelliferyl)-alpha-D-N-acetylneuraminic acid preincubated with inhibitor for 30 mins measured after 15 mins by fluorescence analysis. An outline of the steps:
as §1

A short description of test [6]: Inhibition of Influenza B virus (B/Malaysia/2506/2004) neuraminidase using fluorogenic substrate 2'-(4-methylumbelliferyl)-alpha-D-N-acetylneuraminic acid preincubated with inhibitor for 30 mins measured after 15 mins by fluorescence analysis. An outline of the steps:
as §1

Test [7] deals with T1, Neuraminidase. The experiment in a line: Inhibition of Influenza A virus (A/Wisconsin/67/2005(H3N2)) neuraminidase using fluorogenic substrate 2'-(4-methylumbelliferyl)-alpha-D-N-acetylneuraminic acid preincubated with inhibitor for 30 mins measured after 15 mins by fluorescence analysis. An outline of the steps:
as §1

Test [8] addresses Neuraminidase (Influenza B virus (strain B/Lee/1940), UniProt P03474). As to the kind of experiment: Inhibition of Influenza B virus (B/Lee/1940) neuraminidase using fluorogenic substrate 2'-(4-methylumbelliferyl)-alpha-D-N-acetylneuraminic acid preincubated with inhibitor for 30 mins measured after 15 mins by fluorescence analysis. An outline of the steps: (§2)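 Enzyme source was purified intact virions. Then 100 μM 2'-(4-methylumbelliferyl)-α-D-N-acetylneuraminic acid was added and incubated 15 min at 37 °C. Reactions were stopped with 0.2 M glycine-NaOH pH 11. IC50 came from normalized log(inhibitor)-response fitting, cross-checked against the linear region of fractional activity versus concentration.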

Test [9] concerns the target Neuraminidase (Influenza A virus (strain A/Udorn/307/1972 H3N2), UniProt P0DOF9). As to the kind of experiment: Inhibition of Influenza A virus (A/udorn/1972(H3N2)) neuraminidase using fluorogenic substrate 2'-(4-methylumbelliferyl)-alpha-D-N-acetylneuraminic acid preincubated with inhibitor for 30 mins measured after 15 mins by fluorescence analysis. A digest of the protocol:
as §1

The target of test [10] is Neuraminidase (Influenza A virus (A/Puerto Rico/8/1934(H1N1)), UniProt P03468). As to the kind of experiment: Inhibition of Influenza A virus (A/Puerto Rico/8/1934(H1N1)) neuraminidase using fluorogenic substrate 2'-(4-methylumbelliferyl)-alpha-D-N-acetylneuraminic acid preincubated with inhibitor for 30 mins measured after 15 mins by fluorescence analysis. A digest of the protocol: as §2

For test [11], the target named is T1, Neuraminidase. As to the kind of experiment: Inhibition of influenza A virus avian N9 neuraminidase.
Test [12] addresses T1, Neuraminidase. As to the kind of experiment: Inhibition of influenza A virus neuraminidase. A digest of the protocol: as §2
Test [13] can be described thus: Inhibition of influenza B virus neuraminidase. An outline of the steps: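 Purified intact influenza B virions as neuraminidase source. Preincubated 30 min at room temperature with two-fold inhibitor dilutions in 50 mM sodium acetate pH 6.0, 100 μM CaCl2, 320 μM MgCl2, 60 mM NaCl. Then 100 μM 2'-(4-methylumbelliferyl)-α-D-N-acetylneuraminic acid, 15 min at 37 °C, stopped with 5 volumes 0.2 M glycine-NaOH pH 11. Fluorescence read-out. IC50 from log(inhibitor) vs normalized response, cross-checked against the linear region of the fractional-activity curve.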

Turning to `CCC(C)OCc1cc(C(=O)O)ccc1N1C(=O)CCC1(CO)CO` (centres undefined), the IC50 against Neuraminidase [1] is 0.2 µM; on Neuraminidase [2] it was 11 µM; in [3] it was 80 µM.

On to `CC(C)OCc1cc(C(=O)O)ccc1N1C(=O)CCC1(CO)CO`, for which the results for the IC50 against Neuraminidase [1] and against Neuraminidase [4] were 4000 µM and more than 10000 µM, respectively.

For the compound `CCC(=Cc1cc(C(=O)O)ccc1N1C(=O)CCC1(CO)CO)CC`, the IC50 against Neuraminidase [5] is 3.4 µM; in test [6], 120 µM; against Neuraminidase [7], 0.41 µM.

`CCC(CC)Nc1cc(C(=O)O)ccc1N1C(=O)CCC1(CO)CO`: the IC50 at Neuraminidase [8] was 271 µM; against Neuraminidase [9], 0.49 µM; in test [10], 79 µM; on Neuraminidase [11], 0.048 µM.

With `O=C(O)c1ccc(N2C(=O)CCC2(CO)CO)c(COCc2ccccc2)c1`, the IC50 turned out to be 200 µM at Neuraminidase [1] and 1600 µM against Neuraminidase [2].

Consider `CCC(CC)Cc1cc(C(=O)O)ccc1N1C(=O)CCC1(CO)CO`, for which the half-maximal inhibitory concentration (IC50) against Neuraminidase [5] was 3.2 µM; in test [6], 32 µM; against Neuraminidase [7], 0.2 µM.

Take `CC(=O)N[C@H]1[C@H]([C@H](O)[C@H](O)CO)OC(C(=O)O)=C[C@@H]1O` [NEU5AC2EN]: the inhibition constant (Ki) (at Neuraminidase [12]; in test [13]) was 4 µM throughout.

For the compound `CC(C)Cc1cc(C(=O)O)ccc1N1C(=O)CCC1(CO)CO`, the figures for the IC50 (in test [6]; against Neuraminidase [1]) were 140 µM and 3 µM, respectively.

Turning to `O=C(O)c1ccc(N2C(=O)CCC2(CO)CO)c(COc2ccccc2)c1`, the IC50 turned out to be 40 µM against Neuraminidase [1] and 400 µM at Neuraminidase [2].

Consider `CCCC(CCC)Cc1cc(C(=O)O)ccc1N1C(=O)CCC1(CO)CO`, for which the figures for the IC50 (in test [6]; against Neuraminidase [7]) were 190 µM and 0.5 µM, respectively.

Take `CCC(CC)OCc1cc(C(=O)O)ccc1N1C(=O)CCC1(CO)CO`: the IC50 against Neuraminidase [1] is 0.5 µM; at Neuraminidase [4], 1 µM; on Neuraminidase [2] it was 0.8 µM; in test [3], 30 µM.

One may read the IC50 as the concentration at which inhibition is half-maximal. Read a high IC50 as weaker potency. In general, Ki refers to the equilibrium dissociation constant of an inhibitor or competing ligand from its target.
